CYP2C19 act: activators of human cytochrome P450 2C19; P33261; 96,000 tested, under 10 active; activation factor at 5 µM; recombinant CYP2C19, luciferin-H EGE luminescence; hits give high values; 0 = fully inhibited enzyme, 1 = untreated enzyme;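 active = activation factor of at least 2 at 5 µM in the primary screen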;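 note: 0 = wells with 2.5 mM tranylcypromine and 1 = vehicle-only wells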
CYP2C9 inhib: blocks human cytochrome P450 2C9. CYP2C9 Supersomes, luciferin-H conversion, luminescence. inhibition, % at 5 µM. 96,000 compounds, 20% hits;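 active = blocking of liver enzyme CYP2C9 beyond about 50% at 5 µM, limit read from the data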
Target sequence (P11712 whole entry, looked up): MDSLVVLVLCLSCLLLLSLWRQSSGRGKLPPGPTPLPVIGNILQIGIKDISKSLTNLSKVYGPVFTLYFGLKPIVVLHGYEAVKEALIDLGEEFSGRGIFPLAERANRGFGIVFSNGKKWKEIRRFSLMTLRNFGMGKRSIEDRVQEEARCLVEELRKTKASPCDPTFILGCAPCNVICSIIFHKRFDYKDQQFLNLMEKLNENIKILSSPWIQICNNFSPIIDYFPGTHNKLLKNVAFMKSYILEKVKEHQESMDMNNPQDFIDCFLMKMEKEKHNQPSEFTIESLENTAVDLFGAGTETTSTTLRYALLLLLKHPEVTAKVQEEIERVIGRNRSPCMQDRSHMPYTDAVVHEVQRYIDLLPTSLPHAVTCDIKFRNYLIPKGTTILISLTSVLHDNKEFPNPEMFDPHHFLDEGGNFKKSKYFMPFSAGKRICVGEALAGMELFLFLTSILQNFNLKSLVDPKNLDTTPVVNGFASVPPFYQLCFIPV
E coli WT exp: growth inhibitors of E. coli BW25113 wild type. growth inhibition, % at 100 µM. AID 710. 98,000 compounds, 0.15% hits. OD600 absorbance;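 active = growth inhibition above about 50% at one test dose, limit read from the data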;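 note: growth measured after 20 h incubation at 37 °C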
CYP2C19 inh: human CYP2C19 inhibition | AID 778 | P33261 | inhibition, % at 5 µM | CYP2C19 Supersomes, luciferin-H EGE luminescence, 30 min | 96,000 compounds, 21% hits;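 active = CYP2C19 inhibition above a set limit at 5 µM in the primary screen, cut at about 50% in these data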;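 note: plate controls were negative control wells for no effect and 2.5 mM tranylcypromine positive control for full effect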
CYP2C9 act: CYP2C9 (human) activation; activation factor at 5 µM; AID 1024; 96,000 compounds, 1.4% hits; recombinant CYP2C9, luciferin-H conversion, luminescence; hits give high values; factor 1 = untreated enzyme, 0 = blocked; P11712;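 active = activation factor of 2 or more for CYP2C9 at a 5 µM dose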;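 note: 0 = sulfaphenazole-blocked wells and 1 = vehicle-only wells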
tolC growth inh: growth inhibitors of E. coli BW25113 tolC mutant; OD615; 65,000 compounds, 2.2% hits; growth inhibition, % at 10 µM (by protocol);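 active = growth inhibition at or above a cutoff equal to the mean over every tested compound plus 3 SD, cut at about 60% in these data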;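 note: growth measured after 20 h incubation at 37 °C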
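Test system: tolC-deleted E. coli BW25113; medium: LB with kanamycin 50 µg/mL; compound: single-point testing at 10 µM; incubation: 20 h compound exposure of bacteria at 37 °C; signal: OD at 615 nm; evaluation: growth inhibition in percent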
* = called active by the depositor; nt = no result shown. This is a sample that favours compounds with a hit; in the whole collection about 29% have one here.

SMILES	CYP2C19 act	CYP2C9 inhib	E coli WT exp	CYP2C19 inh	CYP2C9 act	tolC growth inh
COC(=O)c1ccc(Oc2nc(Nc3ccc(C)c(C)c3)nc(N(C)C)n2)cc1	0.4	71.4*	-17.0	56.3*	0.3	nt
C=CCSc1nc(C)cc(/C=C\c2ccccc2)c1C#N	0.9	-116.7	-14.0	7.1	2.2*	nt
Fc1ccc(NCc2nnc(SCc3nnc(-c4ccccc4)o3)n2Cc2ccccc2)cc1	0.2	68.5*	-17.0	78.6*	0.3	34.6
Cn1c(C(=O)N2CCc3ccccc32)cc2c(=O)n3ccccc3nc21	nt	nt	nt	nt	nt	-0.6
CCC(=O)n1nc(-c2ccccc2)nc1NCc1ccccc1	0.8	15.6	-1.0	16.1	0.8	15.9
Nc1cccc2c1C(=O)N(C(=O)c1ccc(Cl)c(S(=O)(=O)N3CCCCCC3)c1)C2=O	1	11.2	6.0	3.6	0.9	nt
Cc1ccc(CNC(=O)C2CCCN(S(=O)(=O)c3cccnc3)C2)cc1 (stereo not given)	0.7	46.5	-9.0	28.6	0.5	-10.7
COC(=O)c1cc(-c2c[nH]c3ccccc23)n[nH]1	0.1	83.6*	5.0	85.4*	0.2	18.7
CSC1=C(C#N)C2(CCCC2)C(C#N)=C(N)N1	0.2	63.0*	nt	76.9*	0.4	19.8
CCc1ccc(NC2=NCC(=O)N2Cc2ccc3c(c2)OCO3)cc1	0.6	57.5*	5.0	36.1	0.4	20.1
O=C(Nc1ccon1)C(Sc1ccccc1)c1ccccc1 (stereo not given)	0.1	86.2*	-6.0	91.7*	0.1	23.8
CC(C)(C)C(=O)NCCCc1ccccc1	0.7	12.7	2.0	32.0	0.9	nt
COc1cc(S(=O)(=O)N2CCN(C)CC2)c(OC)cc1Cl	0.6	-13.0	3.0	43.8	1.1	nt
O=C(CCn1nnc(-c2cccs2)n1)NCc1ccccc1Cl	0.7	64.7*	-1.0	27.8	0.4	7.0
COc1cc(NC(=O)COc2ccc(-n3cnnn3)cc2)c(OC)cc1Cl	0.9	-19.5	1.0	14.0	1.2	8.1
COc1ccc(-n2c(SCC(=O)N3CCOCC3)nc(O)c(Cc3ccccc3)c2=O)cc1	0.8	11.0	-9.0	17.6	0.9	nt
CCCN1C2=NS(=O)(=O)CCN2c2ccccc21	1	-20.9	-6.0	-1.0	1.2	-4.6
O=C1NC(c2ccccc2)(C(F)(F)F)SC2=CCCCCN12 (stereo not given)	nt	nt	-1.0	nt	nt	-1.5
C=CCc1ccc(OCC(O)CN2CCCCC2C)c(OC)c1 (stereo not given)	0.8	-10.0	9.0	16.2	1.1	-26.7
Cc1cccc(-c2noc(CCCC(=O)N3CCOCC3)n2)c1	0.5	-35.6	10.0	52.1*	1.4	nt
COC(=O)c1cc(NC(=O)Nc2cccc(Cl)c2)ccc1Cl	1.1	-6.8	2.0	-11.3	1.1	nt
O=C(CSc1nnc(-c2ccccc2)o1)OCc1ccccc1	1	4.1	4.0	3.4	1	-12.5
CC(C)C(NC(=O)C1CCC(C(C)(C)C)CC1)C(=O)NCc1cccnc1 (stereo not given)	0.5	51.1*	1.0	52.0*	0.5	nt
COc1ccc2c(CC(=O)OCC(=O)NC(=O)c3cccn3C)coc2c1	1	10.8	4.0	-4.5	0.9	nt
Cc1nc2c(c(=O)n1CCC1=CCCCC1)c1nc3ccccc3nc1n2/N=C/c1ccco1	0.7	70.8*	-12.0	34.9	0.3	22.4
SMILES	CYP2C19 act	CYP2C9 inhib	E coli WT exp	CYP2C19 inh	CYP2C9 act	tolC growth inh
COc1ccc(OC)c(S(=O)(=O)N2CCC(C(=O)Nc3cccc(C(F)(F)F)c3)CC2)c1	0.5	-21.4	-8.0	47.8	1.2	15.8
O=P(Cc1ccccn1)(c1ccccc1)c1ccccc1	1	6.4	3.0	-4.5	0.9	nt
COc1ccc(S(=O)(=O)Nc2ccccc2C(F)(F)F)cc1	0.2	21.4	2.0	78.2*	0.8	9.1
C=CCn1c(N)cc(=O)nc1SCC(=O)N1CCN(c2ccc(F)cc2)CC1	0.8	3.9	0.0	19.8	1	1.1
Cc1ccc(CNC(=O)CCS(=O)(=O)c2cccc3nsnc23)cc1	0.7	-21.9	4.0	34.4	1.2	3.8
O=C(NCC(c1ccco1)N1CCCC1)c1ccccc1F (stereo not given)	0.9	17.4	7.0	9.6	0.8	nt
O=C1CC(Sc2nnnn2C2CCCCC2)C(=O)N1c1ccccc1 (stereo not given)	nt	nt	nt	nt	nt	-7.1
COc1cccc(C(=O)Nc2nnc(-c3ccc(Cl)cc3)o2)c1	nt	nt	nt	nt	nt	100.0*
O=C(Cc1c(F)cccc1Cl)NCCCn1ccnc1	0.1	78.8*	4.0	91.7*	0.2	nt
Cc1ccc(C(=O)CSc2nc3cc(S(=O)(=O)N4CCOCC4)ccc3o2)cc1	0.9	82.4*	-7.0	10.7	0.2	30.2
CSCC[C@H](NC(=O)CCNC(C)=O)c1nc2ccccc2[nH]1	1	-11.5	6.0	-2.5	1.1	nt
Cc1ccc(Cl)cc1N1CCN(C(=O)CCS(=O)(=O)c2cccc3nonc23)CC1	nt	nt	nt	nt	nt	60.6*
CC(C)NC(=O)c1ccc2c(c1)N(CC(=O)N1CCOCC1)C(=O)C(C)(C)O2	0.9	15.3	7.0	8.4	0.8	-10.6
CC(C)C(=O)Nc1ccc(Cc2ccc(NC(=O)C(C)C)c(O)c2)cc1O	0.4	93.2*	0.0	64.4*	0.1	nt
COc1ccc(-c2nnc(SCC(=O)OC3CCCCC3)o2)cc1OC	1	-63.0	-4.0	0.6	1.6	-1.5
CCCCn1c(-c2ccsc2)nc2c1c(=O)[nH]c(=O)n2CCC	0.8	23.1	-9.0	17.2	0.8	0.0
CCC(C)N1CC(O)=C(c2nc3ccccc3[nH]2)C1=N (stereo not given)	0.2	37.7	7.0	84.3*	0.6	-2.3
CCOC(=O)CSc1cc(CS(=O)c2ccc(Cl)cc2)nc(-c2ccccc2)n1 (stereo not given)	0	85.2*	-11.0	100.2*	0.1	nt
Cn1c(=O)c2cc(S(=O)(=O)Nc3ccc4c(c3)OCO4)ccc2n(C)c1=O	0.2	85.0*	-10.0	84.4*	0.2	-24.8
COc1ccc(N2C(=O)CSC23C(=O)N2CCCc4cccc3c42)cc1 (stereo not given)	0.9	10.3	-5.0	10.6	0.9	-6.7
O=c1c(Cl)c(N/N=C/c2ccc(Br)cc2)cnn1-c1ccccc1	1	11.6	3.0	-0.6	0.9	nt
Cc1ccc(C(=O)Nc2onc(C)c2C#N)cc1	0.6	58.1*	-11.0	37.3	0.4	nt
CCOC(=O)C1C(c2ccccc2Cl)NC(=O)N(C)C1(O)C(F)(F)F (stereo not given)	1	4.7	-7.0	0.1	1	0.0
Cc1ccc(S(=O)(=O)N2CC3CCCN3c3ccc(C(F)(F)F)cc32)cc1 (stereo not given)	0.5	45.1	-7.0	49.0	0.5	nt
Cc1ccc(-n2c(SCC(N)=O)nc3c([nH]c4ccccc43)c2=O)cc1	0.9	78.6*	8.0	9.0	0.2	22.7

From PubChem
